Series [1] in a line: Cytotoxicity against mouse +SA cells after 24 hrs by MTT assay. Type of series: functional, cell-based. To be noted: +SA cell. A digest of the protocol:
(§1)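 Compounds dissolved in DMSO, conjugated overnight to 10% BSA at 37 °C, tested at 0–40 µM, final DMSO <0.1%. +SA cells seeded at 5 × 10⁴/well or CL-S1 at 1 × 10⁵/well (six wells/group), grown 3 days (~70% confluent), then treated 24 h. MTT 0.42 mg/mL, 4 h at 37 °C; crystals dissolved in isopropanol, read at 570 nm. Cell number from standard curve; IC50 by linear regression.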

Another series relates to MDA-MB-231. Nature of the series: Antimigratory activity against human MDA-MB-231 at 5 uM after 24 hrs by wound-healing assay. Type of series: functional. Particulars: MDA-MB-231, 24 h. A digest of the protocol:
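MDA-MB-231 grown in RPMI 1640 with 10 mM HEPES, 4 mM L-glutamine, 10% FBS, 5% CO2, 37 °C. Confluent (>95%) monolayers scratched with pipette tip, washed with PBS, then given compound in DMSO at 5 µM (DMSO vehicle control), in triplicate. After 24 h under serum starvation, cells fixed and Diff Quick stained. Migrated cells counted in ≥3 random 400× fields, mean ± SEM.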

Series [2] is described as follows: Cytotoxicity against mouse CL-S1 cells assessed as cell viability after 24 hrs by MTT assay. Particulars: cl-s1, 24 h. The class given is cell-based. A digest of the protocol: as §1
The nature of series [3]: Chemical stability of the compound in phosphate buffer at pH 7.4 after 24 hrs by HPLC method relative to zero time concentration. The class given is physicochemical. A digest of the protocol:
(§2)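 500 µg/mL compound dissolved in pH 7.4 phosphate buffer in amber vials and kept at 37 °C. Samples taken at 0, 0.5, 1, 2, 4, 6 and 24 h, mixed with equal volume methanol, analysed by HPLC with UV at 295 nm. Amount expressed relative to the zero-time concentration.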

Series [4] in a line: Stability of the compound in rat plasma after 24 hrs by HPLC method relative to zero time concentration. The class given is ADME, cell-free. Particulars: read-out: Stability. Summed up:
(§3)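 50 µg/mL compound dissolved in rat plasma in amber vials and incubated at 37 °C. Samples taken at 0, 0.5, 1, 2, 4, 6 and 24 h, mixed with 100 µL methanol, centrifuged 14,000 rpm for 10 min. Supernatant analysed by HPLC with UV at 295 nm, relative to zero-time concentration.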

Series [5] in a line: Stability of the compound in rat plasma after 4 hrs by HPLC method relative to zero time concentration. The class given is ADME, cell-free. To be noted: read-out: Stability. Summed up:
as §3

Series [6] in a line: Solubility of the compound in phosphate buffer at pH 7.4 after up to 24 hrs by HPLC method relative to alpha-tocotrienol. Particulars: pH 7.4, 24 h. Type of series: physicochemical. Summed up:
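About 5.6 mg compound added to 3 mL pH 7.4 phosphate buffer in amber vials and shaken at 25 °C for 24 h. Centrifuged 5000 rpm, 10 min; clear supernatant sampled at 0, 1, 2, 4, 6 and 24 h. Concentration determined by HPLC with UV at 295 nm.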

The nature of series [7]: Chemical stability of the compound in phosphate buffer at pH 7.4 after 1 hr by HPLC method relative to zero time concentration. Type of series: physicochemical. To be noted: pH 7.4, 1 h. A digest of the protocol:
as §2

From ChEMBL document CHEMBL1275356, “Redox-silent tocotrienol esters as breast cancer proliferation and migration inhibitors” (Bioorg Med Chem, 2010) come the findings set out here.

A value given as a limit tells only on which side of the number the result lay.

In the case of `CC(C)=CCC/C(C)=C/CC/C(C)=C/CC[C@]1(C)CCc2c(C)c(OC(=O)c3ccc(C(=O)O)cc3C(=O)O)c(C)c(C)c2O1`, in series [1], the IC50 is 1.5 µM. The compound further yielded an inhibition at 5 µM in the series with MDA-MB-231 of 50%.
As to `CC(C)=CCC/C(C)=C/CC/C(C)=C/CC[C@]1(C)CCc2cc(OC(=O)c3ccc(C(=O)O)cc3C(=O)O)c(C)c(C)c2O1`, half-maximal inhibition in series [1] (IC50) was put at 0.62 µM.
Consider `CC(C)=CCC/C(C)=C/CC/C(C)=C/CC[C@]1(C)CCc2c(C)c(OC(=O)c3cc(C(=O)O)ccc3C(=O)O)c(C)c(C)c2O1`, for which, in series [1], the IC50 came out at 1.46 µM. The inhibition at 5 µM with MDA-MB-231 stood at 50%.
In turn, `CC(C)=CCC/C(C)=C/CC/C(C)=C/CC[C@]1(C)CCc2cc(OC(=O)c3cc(C(=O)O)ccc3C(=O)O)c(C)c(C)c2O1` yielded an IC50 in series [1] of 1.44 µM.
Regarding `CC(C)=CCC/C(C)=C/CC/C(C)=C/CC[C@]1(C)CCc2cc(OC(=O)c3cc(C(=O)O)ccc3C(=O)O)cc(C)c2O1`, the midpoint of inhibition in series [1], the IC50, lay at 1.5 µM. Further, in the series with MDA-MB-231, the inhibition at 5 µM turned out to be 50%.
`CC(=O)Oc1cc(C(=O)Oc2cc3c(c(C)c2C)O[C@](C)(CC/C=C(\C)CC/C=C(\C)CCC=C(C)C)CC3)cc(OC(C)=O)c1OC(C)=O` came in with an IC50 in series [1] of 1.72 µM.
With `CC(=O)Oc1ccc(/C=C/C(=O)Oc2cc3c(c(C)c2C)O[C@](C)(CC/C=C(\C)CC/C=C(\C)CCC=C(C)C)CC3)cc1OC(C)=O`, the Activity entry in series [2] is “Non-toxic”. Further, in series [1], the IC50 was more than 40 µM.
Take `CC(C)=CCC/C(C)=C/CC/C(C)=C/CC[C@]1(C)CCc2c(C)c(OC(=O)/C=C\C(=O)O)c(C)c(C)c2O1`: the remaining at 24 h in series [3] (phosphate buffer, pH 7.4, read-out: Stability) was determined as 100%; in series [4], 43%. The remaining at 4 h in series [5] was determined as 81%. In addition, in series [1], the IC50 came out at 0.52 µM. In the series with MDA-MB-231, this compound returned an inhibition at 5 µM of 50%. The “fold change (FC)” value in series [6] worked out at 1000.
For `CC(C)=CCC/C(C)=C/CC/C(C)=C/CC[C@]1(C)CCc2cc(OC(=O)/C=C\C(=O)O)c(C)c(C)c2O1`, the IC50 in series [1] was 2.3 µM. The compound also registered an inhibition at 5 µM in the series on MDA-MB-231 of 50%.
For the compound `CC(C)=CCC/C(C)=C/CC/C(C)=C/CC[C@]1(C)CCc2cc(OC(=O)/C=C\C(=O)O)cc(C)c2O1`, the IC50 in series [1] came out at 0.87 µM.
Regarding `CC(C)=CCC/C(C)=C/CC/C(C)=C/CC[C@]1(C)CCc2cc(OC(=O)CC(C)CC(=O)O)c(C)c(C)c2O1` (stereo not given in full), the Activity result in series [2] was “Non-toxic”. In addition, the IC50 in series [1] came out at 19.2 µM.
Consider `CC(C)=CCC/C(C)=C/CC/C(C)=C/CC[C@]1(C)CCc2cc(OC(=O)c3ccccc3)c(C)c(C)c2O1`, for which the Activity entry in series [2] was “Non-toxic”. The IC50 in series [1] was found to be 6.55 µM. In the series with MDA-MB-231, the inhibition at 5 µM worked out at 50%.
Turning to `CC(C)=CCC/C(C)=C/CC/C(C)=C/CC[C@]1(C)CCc2c(C)c(O)c(C)c(C)c2O1` [ALPHA-TOCOTRIENOL], the Stability result in series [3] (buffer, pH 7.4, 24 h) was “Unstable”; in series [7], “Unstable”. In addition, the IC50 in series [1] is 5 µM.
For `CC(C)=CCC/C(C)=C/CC/C(C)=C/CC[C@]1(C)CCc2cc(O)cc(C)c2O1` [DELTA-TOCOTRIENOL], the half-maximal inhibitory concentration (IC50) in series [1] stood at 3 µM.
The same measure, in the same setting: for `CC(C)=CCC/C(C)=C/CC/C(C)=C/CC[C@]1(C)CCc2cc(O)c(C)c(C)c2O1` [GAMMA-TOCOTRIENOL] the value was 4 µM.
